# Assay results taken from ChEMBL document CHEMBL1156669, “Aldehyde dehydrogenase inhibitors: alpha,beta-acetylenic N-substituted aminothiolesters are reversible growth inhibitors of normal epithelial but irreversible apoptogens for cancer epithelial cells from human prostate in culture” (Eur J Med Chem, 2008).
# Experiments:
# DU-145 = assay: Growth inhibition of human DU145 cells administered after 3 days; assay type: functional, cell-based; details: DU-145, 72 h
# Procedure, shortened: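 DU145 in RPMI 1640 with 10% FCS; 1 × 10⁵ cells per well in 24-well plates, compound added 4 h after seeding. After 3 days the adherent sheet was washed twice with PBS and harvested in 0.14 M NaOH, and protein content measured. IC50 is the mean of three experiments.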
# [1] = Growth inhibition of HPEN cells administered after 3 days; assay type: cell-based; details: Homo sapiens, 72 h
# Procedure, shortened: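 HPENC in PrEGM with supplement and 10% FCS; 1 × 10⁵ cells per well in 24-well plates, compound added 4 h after seeding once adhered. After 3 days, growth read as protein content. IC50 is the mean of three experiments.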
# BaF3 = assay: Induction of apoptosis in mouse BAF3 cells overexpressing bcl2; assay type: functional, cell-based
# [2] = target: Aldehyde dehydrogenase 1 (Saccharomyces cerevisiae); assay: Inhibition of ALDH1
Compound,IC50 (DU-145),also measured
CSC(=O)C#CC(C)(C)[N+](C)(C)C,> 600 µM,IC50 [1]: 590 µM
CSC(=O)C#CC(C)(C)N1CCc2ccccc21,7 µM,
CSC(=O)C#CC(C)(C)N,,IC50 (BaF3): 4 µM; Ki [2]: 280 µM
CSC(=O)C#CC(C)(C)N(Cc1ccccc1)Cc1ccccc1,7 µM,
CSC(=O)C#CC(C)(C)N(C)c1ccccc1,12.5 µM,

# Further lines, with some results ahead:
IC50 (DU-145),Compound,also measured
22 µM,CSC(=O)C#CC(C)(C)N1CCCCC1,
6.2 µM,CSC(=O)C#CC(C)(C)N1Cc2ccccc2C1,
> 100 µM,CSC(C#CC(C)(C)N1CCOCC1)=[N+](C)C,
